Source: ChEMBL document CHEMBL1152649, “Synthesis, cytotoxicity and human telomerase inhibition activities of a series of 1,2-heteroannelated anthraquinones and anthra[1,2-d]imidazole-6,11-dione homologues” (2009)

Legend:
[1] = Cytotoxicity against human H1299 cells at 100 uM after 48 hrs by MTT assay; assay type: functional; conditions: NCI-H1299, 48 h
In short: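 H1299 non-small cell lung cancer cells were grown in RPMI 1640 with 10% FBS, penicillin and streptomycin at 37 °C under 5% CO2. About 2 × 10³ cells per well were seeded and left 24 h. Compounds were dissolved fresh in DMSO, diluted into complete medium and applied for 48 h. MTT was then added for 4 h at 37 °C, followed by lysis buffer (20% SDS, 50% DMF) for 16 h, and absorbance was read at 550 nm.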

A549 = test: Antiproliferative activity against human A549 cells assessed as cell growth at 10 uM; assay type: functional; conditions: read-out: Activity
In short: (§1)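 NCI 60 cell line panel, single-dose screen (10^-5 M) run by the developmental therapeutics program protocol. Results are given as growth percent of treated cells relative to untreated control cells for each line.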

EKVX = test: Antiproliferative activity against human EKVX cells assessed as cell growth at 10 uM; assay type: functional; conditions: read-out: Activity; in short: as §1
HOP-62 = test: Antiproliferative activity against human HOP62 cells assessed as cell growth at 10 uM; assay type: functional; conditions: read-out: Activity; in short: as §1
SW-620 = test: Antiproliferative activity against human SW620 cells assessed as cell growth at 10 uM; assay type: functional; conditions: read-out: Activity
In short: (§2)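 NCI 60 cell line panel, single dose (10^-5 M), run per the Developmental Therapeutics Program protocol (one dose mean graph). Each result is the growth percentage of treated cells relative to untreated control cells.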

[2] = Antiproliferative activity against human Hs 578T cells assessed as cell growth at 10 uM; assay type: functional; conditions: read-out: Activity; in short: as §1
T47D = test: Antiproliferative activity against human T47D cells assessed as cell growth at 10 uM; assay type: functional; conditions: read-out: Activity; in short: as §2
OVCAR-3 = test: Antiproliferative activity against human OVCAR-3 cells assessed as cell growth at 10 uM; assay type: functional; conditions: read-out: Activity; in short: as §1
OVCAR-4 = test: Antiproliferative activity against human OVCAR4 cells assessed as cell growth at 10 uM; assay type: functional; conditions: read-out: Activity; in short: as §1
OVCAR-5 = test: Antiproliferative activity against human OVCAR5 cells assessed as cell growth at 10 uM; assay type: functional; conditions: read-out: Activity; in short: as §1
OVCAR-8 = test: Antiproliferative activity against human OVCAR8 cells assessed as cell growth at 10 uM; assay type: functional; conditions: read-out: Activity; in short: as §1
CCRF-CEM = test: Antiproliferative activity against human CCRF-CEM cells assessed as cell growth at 10 uM; assay type: functional; conditions: read-out: Activity; in short: as §1
K562 = test: Antiproliferative activity against human K562 cells assessed as cell growth at 10 uM; assay type: functional; conditions: read-out: Activity; in short: as §1
SR = test: Antiproliferative activity against human SR cells assessed as cell growth at 10 uM; assay type: functional; conditions: read-out: Activity; in short: as §2
786-0 = test: Antiproliferative activity against human 786-0 cells assessed as cell growth at 10 uM; assay type: functional; conditions: read-out: Activity; in short: as §1
A498 = test: Antiproliferative activity against human A498 cells assessed as cell growth at 10 uM; assay type: functional; conditions: read-out: Activity; in short: as §1
ACHN = test: Antiproliferative activity against human ACHN cells assessed as cell growth at 10 uM; assay type: functional; conditions: read-out: Activity; in short: as §1
CAKI-1 = test: Antiproliferative activity against human Caki1 cells assessed as cell growth at 10 uM; assay type: functional; conditions: read-out: Activity; in short: as §1
SN12C = test: Antiproliferative activity against human SN12C cells assessed as cell growth at 10 uM; assay type: functional; conditions: read-out: Activity; in short: as §1
TK-10 = test: Antiproliferative activity against human TK10 cells assessed as cell growth at 10 uM; assay type: functional; conditions: read-out: Activity; in short: as §2
UO-31 = test: Antiproliferative activity against human UO31 cells assessed as cell growth at 10 uM; assay type: functional; conditions: read-out: Activity; in short: as §2
LOX IMVI = test: Antiproliferative activity against human LOXIMVI cells assessed as cell growth at 10 uM; assay type: functional; conditions: read-out: Activity; in short: as §1
M14 = test: Antiproliferative activity against human M14 cells assessed as cell growth at 10 uM; assay type: functional; conditions: read-out: Activity; in short: as §1
Malme-3M = test: Antiproliferative activity against human MALME-3M cells assessed as cell growth at 10 uM; assay type: functional; conditions: read-out: Activity; in short: as §1
SK-MEL-2 = test: Antiproliferative activity against human SK-MEL-2 cells assessed as cell growth at 10 uM; assay type: functional; conditions: read-out: Activity; in short: as §1
SK-MEL-28 = test: Antiproliferative activity against human SK-MEL-28 cells assessed as cell growth at 10 uM; assay type: functional; conditions: read-out: Activity; in short: as §1
SK-MEL-5 = test: Antiproliferative activity against human SK-MEL-5 cells assessed as cell growth at 10 uM; assay type: functional; conditions: read-out: Activity; in short: as §1
UACC-62 = test: Antiproliferative activity against human UACC62 cells assessed as cell growth at 10 uM; assay type: functional; conditions: read-out: Activity; in short: as §2
DU-145 = test: Antiproliferative activity against human DU145 cells assessed as cell growth at 10 uM; assay type: functional; conditions: read-out: Activity; in short: as §1
PC-3 = test: Antiproliferative activity against human PC3 cells assessed as cell growth at 10 uM; assay type: functional; conditions: read-out: Activity; in short: as §1
SF-268 = test: Antiproliferative activity against human SF268 cells assessed as cell growth at 10 uM; assay type: functional; conditions: read-out: Activity; in short: as §1
SF-539 = test: Antiproliferative activity against human SF539 cells assessed as cell growth at 10 uM; assay type: functional; conditions: read-out: Activity; in short: as §1
SNB-19 = test: Antiproliferative activity against human SNB19 cells assessed as cell growth at 10 uM; assay type: functional; conditions: read-out: Activity; in short: as §1
SNB-75 = test: Antiproliferative activity against human SNB75 cells assessed as cell growth at 10 uM; assay type: functional; conditions: read-out: Activity; in short: as §2
HOP-92 = test: Antiproliferative activity against human HOP92 cells assessed as cell growth at 10 uM; assay type: functional; conditions: read-out: Activity; in short: as §1
NCI-H226 = test: Antiproliferative activity against human NCI-H226 cells assessed as cell growth at 10 uM; assay type: functional; conditions: read-out: Activity; in short: as §1
NCI-H23 = test: Antiproliferative activity against human NCI-H23 cells assessed as cell growth at 10 uM; assay type: functional; conditions: read-out: Activity; in short: as §1
NCI-H322M = test: Antiproliferative activity against human NCI-H322M cells assessed as cell growth at 10 uM; assay type: functional; conditions: read-out: Activity; in short: as §1
NCI-H460 = test: Antiproliferative activity against human NCI-H460 cells assessed as cell growth at 10 uM; assay type: functional; conditions: read-out: Activity; in short: as §1
COLO 205 = test: Antiproliferative activity against human COLO205 cells assessed as cell growth at 10 uM; assay type: functional; conditions: read-out: Activity; in short: as §1
HCC 2998 = test: Antiproliferative activity against human HCC2998 cells assessed as cell growth at 10 uM; assay type: functional; conditions: read-out: Activity; in short: as §1
HCT-116 = test: Antiproliferative activity against human HCT116 cells assessed as cell growth at 10 uM; assay type: functional; conditions: read-out: Activity; in short: as §1
HCT-15 = test: Antiproliferative activity against human HCT15 cells assessed as cell growth at 10 uM; assay type: functional; conditions: read-out: Activity; in short: as §1
HT-29 = test: Antiproliferative activity against human HT-29 cells assessed as cell growth at 10 uM; assay type: functional; conditions: read-out: Activity; in short: as §1
KM12 = test: Antiproliferative activity against human KM12 cells assessed as cell growth at 10 uM; assay type: functional; conditions: read-out: Activity; in short: as §1
[3] = biological target: Telomerase reverse transcriptase (Homo sapiens) (UniProt O14746); test: Inhibition of TERT in human H1299 cells assessed as residual transcriptional activity at 10 uM after 24 hrs by SEAP reporter gene assay; values are per cent of control
Sequence of Telomerase reverse transcriptase (Homo sapiens) (O14746 whole entry): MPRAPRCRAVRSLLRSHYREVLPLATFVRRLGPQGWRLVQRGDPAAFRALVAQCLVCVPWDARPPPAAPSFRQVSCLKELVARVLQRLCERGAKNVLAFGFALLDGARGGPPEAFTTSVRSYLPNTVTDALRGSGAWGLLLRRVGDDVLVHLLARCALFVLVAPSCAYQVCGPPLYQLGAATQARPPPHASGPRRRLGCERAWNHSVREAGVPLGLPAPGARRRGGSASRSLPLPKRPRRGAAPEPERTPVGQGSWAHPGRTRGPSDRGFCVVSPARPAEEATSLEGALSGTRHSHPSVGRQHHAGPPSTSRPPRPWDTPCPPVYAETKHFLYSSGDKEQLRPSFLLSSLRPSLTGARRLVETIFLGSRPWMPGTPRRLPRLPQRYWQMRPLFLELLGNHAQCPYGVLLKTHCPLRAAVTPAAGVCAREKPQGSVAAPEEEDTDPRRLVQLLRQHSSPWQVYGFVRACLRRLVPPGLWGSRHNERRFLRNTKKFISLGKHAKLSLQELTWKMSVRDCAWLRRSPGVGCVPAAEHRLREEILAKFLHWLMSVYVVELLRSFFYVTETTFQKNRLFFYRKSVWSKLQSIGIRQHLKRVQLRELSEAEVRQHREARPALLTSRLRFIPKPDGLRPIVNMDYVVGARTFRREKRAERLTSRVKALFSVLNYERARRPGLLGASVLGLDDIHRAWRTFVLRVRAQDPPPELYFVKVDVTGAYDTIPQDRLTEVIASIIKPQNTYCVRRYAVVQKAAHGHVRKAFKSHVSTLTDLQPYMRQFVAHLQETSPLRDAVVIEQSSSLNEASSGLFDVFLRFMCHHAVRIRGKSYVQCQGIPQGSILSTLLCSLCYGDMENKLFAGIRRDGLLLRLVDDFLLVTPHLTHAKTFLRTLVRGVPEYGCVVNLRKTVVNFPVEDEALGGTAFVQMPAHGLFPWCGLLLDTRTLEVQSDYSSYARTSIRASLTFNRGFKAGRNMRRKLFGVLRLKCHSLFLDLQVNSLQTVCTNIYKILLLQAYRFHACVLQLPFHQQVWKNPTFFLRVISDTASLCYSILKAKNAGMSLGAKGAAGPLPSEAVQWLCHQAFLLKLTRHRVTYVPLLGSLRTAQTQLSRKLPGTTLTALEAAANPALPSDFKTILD

[4] = biological target: Telomerase reverse transcriptase (Homo sapiens) (UniProt O14746); test: Inhibition of TERT in human H1299 cells assessed as residual transcriptional activity at 100 uM after 24 hrs by SEAP reporter gene assay; values are per cent of control

## O=C1c2ccccc2C(=O)c2c1ccc1nc(-c3ccc(Br)cc3)[nH]c21
[1]
  viability at 100 µM: 20%
A549
  growth at 10 µM: 95%
EKVX
  growth at 10 µM: 82.7%
HOP-62
  growth at 10 µM: 104%
SW-620
  growth at 10 µM: 95%
[2]
  growth at 10 µM: 181%
T47D
  growth at 10 µM: 97.3%
OVCAR-3
  growth at 10 µM: 100%
OVCAR-4
  growth at 10 µM: 94.1%
OVCAR-5
  growth at 10 µM: 93.2%
OVCAR-8
  growth at 10 µM: 96.3%
CCRF-CEM
  growth at 10 µM: 98.7%
K562
  growth at 10 µM: 109%
SR
  growth at 10 µM: 92.4%
786-0
  growth at 10 µM: 111%
A498
  growth at 10 µM: 117%
ACHN
  growth at 10 µM: 91.4%
CAKI-1
  growth at 10 µM: 86.6%
SN12C
  growth at 10 µM: 112%
TK-10
  growth at 10 µM: 280%
UO-31
  growth at 10 µM: 66.2%
LOX IMVI
  growth at 10 µM: 102%
M14
  growth at 10 µM: 102%
Malme-3M
  growth at 10 µM: 224%
SK-MEL-2
  growth at 10 µM: 72.2%
SK-MEL-28
  growth at 10 µM: 131%
SK-MEL-5
  growth at 10 µM: 87.1%
UACC-62
  growth at 10 µM: 105%
DU-145
  growth at 10 µM: 113%
PC-3
  growth at 10 µM: 88.7%
SF-268
  growth at 10 µM: 106%
SF-539
  growth at 10 µM: 103%
SNB-19
  growth at 10 µM: 101%
SNB-75
  growth at 10 µM: 87.3%
HOP-92
  growth at 10 µM: 83.5%
NCI-H226
  growth at 10 µM: 103%
NCI-H23
  growth at 10 µM: 93.1%
NCI-H322M
  growth at 10 µM: 167%
NCI-H460
  growth at 10 µM: 96.2%
COLO 205
  growth at 10 µM: 110%
HCC 2998
  growth at 10 µM: 98.1%
HCT-116
  growth at 10 µM: 99.6%
HCT-15
  growth at 10 µM: 96.6%
HT-29
  growth at 10 µM: 98.8%
KM12
  growth at 10 µM: 102%
[3]
  residual activity: 71%
[4]
  residual activity: 36%

## COc1cc(-c2nc3ccc4c(c3[nH]2)C(=O)c2ccccc2C4=O)ccc1O
[1]
  viability at 100 µM: 38%
A549
  growth at 10 µM: 97.9%
EKVX
  growth at 10 µM: 89.1%
HOP-62
  growth at 10 µM: 116%
SW-620
  growth at 10 µM: 102%
[2]
  growth at 10 µM: 167%
T47D
  growth at 10 µM: 83.9%
OVCAR-3
  growth at 10 µM: 125%
OVCAR-4
  growth at 10 µM: 83%
OVCAR-5
  growth at 10 µM: 97.1%
OVCAR-8
  growth at 10 µM: 93.4%
CCRF-CEM
  growth at 10 µM: 94.7%
K562
  growth at 10 µM: 95.5%
SR
  growth at 10 µM: 73.9%
786-0
  growth at 10 µM: 109%
A498
  growth at 10 µM: 122%
ACHN
  growth at 10 µM: 100%
CAKI-1
  growth at 10 µM: 134%
SN12C
  growth at 10 µM: 102%
TK-10
  growth at 10 µM: 174%
UO-31
  growth at 10 µM: 80.7%
LOX IMVI
  growth at 10 µM: 109%
M14
  growth at 10 µM: 114%
Malme-3M
  growth at 10 µM: 107%
SK-MEL-2
  growth at 10 µM: 82.2%
SK-MEL-28
  growth at 10 µM: 132%
SK-MEL-5
  growth at 10 µM: 88.1%
UACC-62
  growth at 10 µM: 92.2%
DU-145
  growth at 10 µM: 88.1%
PC-3
  growth at 10 µM: 88.1%
SF-268
  growth at 10 µM: 107%
SF-539
  growth at 10 µM: 102%
SNB-19
  growth at 10 µM: 97.4%
SNB-75
  growth at 10 µM: 86%
HOP-92
  growth at 10 µM: 120%
NCI-H226
  growth at 10 µM: 100%
NCI-H23
  growth at 10 µM: 103%
NCI-H322M
  growth at 10 µM: 107%
NCI-H460
  growth at 10 µM: 90.1%
COLO 205
  growth at 10 µM: 101%
HCC 2998
  growth at 10 µM: 103%
HCT-116
  growth at 10 µM: 90.4%
HCT-15
  growth at 10 µM: 103%
HT-29
  growth at 10 µM: 101%
KM12
  growth at 10 µM: 113%
[3]
  residual activity: 50%
[4]
  residual activity: 8%
